Common to all, as to type: functional, cell-based
One experiment deals with A549. The experiment can be described thus: Antiproliferative activity against human A549 cells after 72 hrs by sulforhodamine B assay. Particulars: A549, 72 h. In a few lines: (§1)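 Cells grown in RPMI-1640 with 2 mM L-glutamine, 25 mM HEPES, 10% FBS, streptomycin and penicillin; seeded at 4000–12 000 cells per well and exposed to compounds for 72 h. Fixed in 10% trichloroacetic acid, stained with 0.04% SRB, bound dye dissolved in 10 mM Tris base, absorbance read at 515 nm. IC50 from at least three independent experiments run in duplicate.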
For orientation: In SRB staining, fixed cells bind dye roughly in proportion to their protein.

A further experiment concerns MDA-MB-231. The experiment can be described thus: Antiproliferative activity against human MDA-MB-231 cells after 72 hrs by sulforhodamine B assay. The conditions noted are these: MDA-MB-231, 72 h. The gist of the method:
as §1

For a further experiment, the system named is KB. The experiment can be described thus: Antiproliferative activity against human KB cells after 72 hrs by sulforhodamine B assay. In a few lines:
as §1

Experiment [1] in a line: Antiproliferative activity against human KBVIN cells after 72 hrs by sulforhodamine B assay. In a few lines:
as §1

Another experiment relates to MCF7. The experiment can be described thus: Antiproliferative activity against human MCF7 cells after 72 hrs by sulforhodamine B assay. The conditions noted are these: MCF7, 72 h. In a few lines:
as §1

A value given as a limit tells only on which side of the number the result lay.

Among the data in ChEMBL document CHEMBL4138263, “Taburnaemines A-I, Cytotoxic Vobasinyl-Iboga-Type Bisindole Alkaloids from Tabernaemontana corymbosa” (J Nat Prod, 2018) are IC50 values, retold here.

As for `C/C=C1/CN2COC[C@@]3(C(=O)OC)[C@@H]1C[C@@H](c1cc4c5c([nH]c4cc1OC)[C@]1(C(=O)OC)C[C@@H]4C[C@H](CC)[C@@H]1N(CC5)C4)c1[nH]c4ccccc4c1C[C@H]23`, the IC50 in the experiment with A549 stood at 4.3 µM; in the experiment on MDA-MB-231 it was 4.5 µM; in the experiment with KB it was 4.3 µM; in experiment [1], 4.4 µM; in the experiment on MCF7 it was 4.8 µM.
Take `CC[C@H]1C[C@@H]2C[C@@]3(C(=O)OC)c4[nH]c5c([C@@H]6C[C@H]7[C@@]8(C(=O)OC)CO[C@H](N(C)[C@H]8Cc8c6[nH]c6ccccc86)[C@@]76O[C@H]6C)c(OC)ccc5c4CCN([C@@H]2CC(C)=O)[C@@H]13`: the IC50 was 8.6 µM with A549; 7.7 µM in the experiment with MDA-MB-231; 7.4 µM in the experiment on KB; 6.6 µM in experiment [1]; greater than 10 µM with MCF7.
Consider `C/C=C1/CN(C)[C@H]2Cc3c([nH]c4ccccc34)[C@H](c3cc4c5c([nH]c4cc3OC)[C@]3(C(=O)OC)C[C@@H]4C[C@H](CC)[C@@H]3N(CC5)[C@@H]4CC(C)=O)C[C@H]1[C@]2(CO)C(=O)OC`, for which the IC50 with A549 turned out to be 5.6 µM; with MDA-MB-231, 4.8 µM; in the experiment with KB, 5 µM; in experiment [1], 5.1 µM; with MCF7, 6.1 µM.
For `C/C=C1/CN(C)[C@H]2Cc3c([nH]c4ccccc34)[C@H](c3cc4[nH]c5c(c4cc3OC)CCN3C[C@H]4C[C@H](CC)[C@H]3[C@H]5C4)C[C@H]1[C@@H]2C(=O)OC`, the IC50 came out at 4.3 µM in the experiment on A549; 4.5 µM in the experiment on MDA-MB-231; 4.8 µM in the experiment on KB; 4.4 µM in experiment [1]; 4.7 µM with MCF7.
Consider `C/C=C1/CN(C)[C@H]2Cc3c([nH]c4ccccc34)[C@H](c3ccc4[nH]c5c(c4c3)CCN3C[C@@H]4C[C@H](CC)[C@H]3[C@@]5(C(=O)OC)C4)C[C@H]1[C@]2(CO)C(=O)OC`, for which the IC50 in the experiment on A549 is 9.8 µM; with MDA-MB-231, 5.2 µM; with KB, 6.7 µM; in experiment [1], 8.3 µM; with MCF7, greater than 10 µM.
For `CC[C@H]1C[C@@H]2C[C@@]3(C(=O)OC)c4[nH]c5c([C@@H]6C[C@H]7[C@@]8(C(=O)OC)CO[C@H](N(C)[C@H]8Cc8c6[nH]c6ccccc86)[C@@]76O[C@H]6C)c(OC)ccc5c4CCN(C2=O)[C@@H]13`, the IC50 is 5.9 µM with A549; 8.2 µM in the experiment on MDA-MB-231; 5.7 µM in the experiment on KB; 5.8 µM in experiment [1]; 8.3 µM in the experiment with MCF7.
Taken in the same sequence, the figures for `C/C=C1/CN(C)[C@H]2Cc3c([nH]c4ccccc34)[C@H](c3c(OC)ccc4c5c([nH]c34)[C@]3(C(=O)OC)C[C@H]4C[C@H](CC)[C@@H]3N(CC5)C4)C[C@H]1[C@]2(CO)C(=O)OC` were 4.5 µM, 4.8 µM, 4.2 µM, 4.1 µM and 5.3 µM.
As for `C/C=C1/CN(C)[C@H]2Cc3c([nH]c4ccccc34)[C@H](c3c(OC)ccc4c5c([nH]c34)[C@]3(C(=O)OC)C[C@H]4C[C@H](CC)[C@@H]3N(CC5)[C@@H]4CO)C[C@H]1[C@]2(CO)C(=O)OC`, the IC50 in the experiment on A549 stood at 4.3 µM; in the experiment with MDA-MB-231, 4.5 µM; with KB, 4.5 µM; in experiment [1], 4.9 µM; with MCF7, 4.9 µM.
On to `C/C=C1/CN(C)[C@H]2Cc3c([nH]c4ccccc34)[C@H](c3cc4c(cc3OC)N=C3[C@]5(C(=O)OC)C[C@H]6C[C@H](CC)[C@@H]5N(CC[C@@]34O)C6)C[C@H]1[C@]2(CO)C(=O)OC`, for which the IC50 in the experiment with A549 is 3.1 µM; in the experiment on MDA-MB-231 it was 2.8 µM; with KB it was 2.7 µM; in experiment [1] it was 2.6 µM; in the experiment on MCF7, 3 µM.
Taken in the same sequence, the figures for `C/C=C1/CN2COC[C@]3(C(=O)OC)[C@@H]1C[C@@H](c1c(OC)ccc4c5c([nH]c14)[C@]1(C(=O)OC)C[C@H]4C[C@H](CC)[C@@H]1N(CC5)[C@@H]4CO)c1[nH]c4ccccc4c1C[C@H]23` were 4.7 µM, 5.1 µM, 4.8 µM, 4.9 µM and 6 µM.
As for `C/C=C1/CN2COC[C@]3(C(=O)OC)[C@@H]1C[C@@H](c1c(OC)ccc4c1N=C1[C@]5(C(=O)OC)C[C@H]6C[C@H](CC)[C@@H]5N(CC[C@]14O)C6)c1[nH]c4ccccc4c1C[C@H]23`, the IC50 in the experiment with A549 came to 4.9 µM; with MDA-MB-231, 8.2 µM; in the experiment with KB, 4.5 µM; in experiment [1], 4.7 µM; in the experiment with MCF7, 6.5 µM.
Consider `CC[C@H]1C[C@@H]2C[C@@]3(C(=O)OC)c4[nH]c5c([C@@H]6C[C@H]7[C@@]8(C(=O)OC)CO[C@H](N(C)[C@H]8Cc8c6[nH]c6ccccc86)[C@]76O[C@@H]6C)c(OC)ccc5c4CCN([C@@H]2CC(C)=O)[C@@H]13`, for which the IC50 (in the experiment on A549; in the experiment with MDA-MB-231; in the experiment with KB; in experiment [1]; in the experiment on MCF7) was greater than 10 µM in each case.
As for `CC[C@H]1C[C@H]2CN3CC[C@@]4(O)C(=Nc5cc(OC)c([C@@H]6C[C@H]7[C@@]8(C(=O)OC)CO[C@H](N(C)[C@H]8Cc8c6[nH]c6ccccc86)[C@@]76O[C@H]6C)cc54)[C@](C(=O)OC)(C2)[C@H]13`, the IC50 in the experiment with A549 is 4.3 µM; in the experiment with MDA-MB-231 it was 4.5 µM; in the experiment on KB, 4.7 µM; in experiment [1], 4.8 µM; in the experiment on MCF7, 4.6 µM.
For `C/C=C1/CN(C)[C@H]2Cc3c([nH]c4ccccc34)[C@H](c3c(OC)ccc4c5c([nH]c34)[C@]3(C(=O)OC)C[C@@H]4C[C@H](CC)[C@@H]3N(CC5)C4)C[C@H]1[C@@]2(CO)C(=O)OC`, the IC50 was 3.5 µM with A549; 4.8 µM in the experiment on MDA-MB-231; 4.3 µM in the experiment on KB; 4.7 µM in experiment [1]; 4.8 µM with MCF7.
Take `C/C=C1/CN(C)[C@H]2Cc3c([nH]c4ccccc34)[C@H](c3c(OC)ccc4c5c([nH]c34)[C@]3(C(=O)OC)C[C@H]4C[C@H](CC)[C@@H]3N3C[C@@H]5O[C@H]43)C[C@H]1[C@]2(CO)C(=O)OC`: the IC50 in the experiment with A549 was 5.3 µM; in the experiment on MDA-MB-231, 4.8 µM; in the experiment on KB, 4.8 µM; in experiment [1], 4.7 µM; in the experiment with MCF7, 5.6 µM.
As to `C/C=C1/CN(C)[C@H]2Cc3c([nH]c4ccccc34)C(c3c(OC)ccc4c5c([nH]c34)[C@]3(C(=O)OC)C[C@@H]4C[C@H](CC)[C@@H]3N(CC5)C4)C[C@H]1[C@@H]2C(=O)OC` (stereo not given in full), the IC50 in the experiment with A549 amounted to 4.4 µM; with MDA-MB-231 it was 5.2 µM; in the experiment with KB, 5 µM; in experiment [1] it was 4.1 µM; in the experiment on MCF7, 5.6 µM.
`C/C=C1/CN(C)[C@H]2Cc3c([nH]c4ccccc34)[C@H](c3cc4c5c([nH]c4cc3OC)[C@]3(C(=O)OC)C[C@@H]4C[C@H](CC)[C@@H]3N(CC5)[C@@H]4CC(C)=O)C[C@H]1[C@@]2(CO)C(=O)OC`: the IC50 in the experiment on A549 is 4.4 µM; in the experiment with MDA-MB-231 it was 3.2 µM; in the experiment with KB, 4.6 µM; in experiment [1], 4.4 µM; in the experiment on MCF7, 4.4 µM.
Consider `CC(=O)O[C@H]1C(=O)[C@@]2(C)[C@H]([C@H](OC(=O)c3ccccc3)[C@]3(O)C[C@H](OC(=O)[C@H](O)[C@@H](NC(=O)c4ccccc4)c4ccccc4)C(C)=C1C3(C)C)[C@]1(OC(C)=O)CO[C@@H]1C[C@@H]2O` [PACLITAXEL], for which the IC50 with A549 was found to be 0.0045 µM; with MDA-MB-231, 0.007 µM; in the experiment with KB it was 0.0036 µM; in experiment [1] it was 2.36 µM; in the experiment on MCF7 it was 0.0088 µM.
For `CC[C@]1(O)C[C@@H]2CN(CCc3c([nH]c4ccccc34)[C@@](C(=O)OC)(c3cc4c(cc3OC)N(C)[C@H]3[C@@](O)(C(=O)OC)[C@H](OC(C)=O)[C@]5(CC)C=CCN6CC[C@]43[C@@H]65)C2)C1` [VINBLASTINE], the IC50 in the experiment on A549 is 0.023 µM; in the experiment with MDA-MB-231 it was 0.032 µM; in the experiment on KB it was 0.0044 µM; in experiment [1] it was 2.48 µM; in the experiment with MCF7 it was 0.0073 µM.

By IC50 is commonly meant the point on the concentration scale where inhibition reaches its midpoint. A higher IC50 goes with a need for much substance.
